Measurements pooled from the literature.
FABP1: Fatty acid-binding protein, liver (FABP1, Homo sapiens, UniProt P07148)
ADRA1A: Alpha-1A adrenergic receptor (ADRA1A, Homo sapiens, UniProt P35348)
MAL12: Alpha-glucosidase MAL12 (MAL12, Saccharomyces cerevisiae S288c, UniProt P53341)
MAOA: Amine oxidase [flavin-containing] A (MAOA, Homo sapiens, UniProt P21397)

Compound | target | test | setting | measurement | result
O=S(=O)(O)C(F)(F)C(F)(F)C(F)(F)C(F)(F)C(F)(F)C(F)(F)F | FABP1 | ligand displacement, fluorescence |  | Kd | 11.2 µM
COc1cc2c(cc1OC)CN(CCc1ccc(NC(=O)c3cccc4c(=O)c5cccc(OC)c5[nH]c34)cc1)CC2 | ADRA1A | cell-free assay |  | Ki | 0.183 µM
COc1cc2c3c(c1OC)-c1c(OC)ccc(Cl)c1CC3N(C)CC2 (racemic) | ADRA1A | cell-free assay, radioligand |  | Ki | 0.023 µM
CCc1ccc(N2C(=O)/C(=C3/C(=O)N(C)c4ccc(Cl)cc43)NC2=S)cc1 | MAL12 | enzyme activity, inhibitor, absorbance |  | IC50 | 128 µM
O=P(Oc1ccccc1)(Oc1ccccc1)C(NCc1cncc2ccccc12)c1ccc(O)cc1 (stereo not shown) | sn-1-specific diacylglycerol lipase ABHD11 (ABHD11, Homo sapiens, UniProt Q8NFV4) | enzyme activity, inhibitor | lysate | IC50 | 1.9 µM
COc1cc(O)cc(/C=C/c2ccc(O)cc2)c1 | MAL12 | enzyme activity, inhibitor, absorbance | pH 6.8 | IC50 | 11.7 µM
O=C(Nc1ccc([N+](=O)[O-])cc1Cl)c1cc(Cl)ccc1O | FABP1 | ligand displacement, fluorescence |  | Kd | 9.69 µM
CC[C@H](C)[C@H](N)C(=O)N1CCC[C@H]1C(=O)N1CCC[C@H]1C(=O)NCC(=O)N[C@H](C(=O)N1CCC[C@H]1C(=O)N[C@@H](Cc1ccc(O)cc1)C(=O)O)C(C)C | MAOA | enzyme activity, inhibitor, fluorescence |  | IC50 | 829 µM
CCOC(=O)c1ccc(OC(=O)CCCCCN=C(N)N)cc1 | Kallikrein-7 (KLK7, Homo sapiens, UniProt P49862) | enzyme activity, inhibitor |  | IC50 | 15.6 µM
CC[C@H](C)[C@H](NC(=O)[C@H](C)NC(=O)[C@H](CCC(=O)O)NC(=O)[C@H](Cc1c[nH]cn1)NC(=O)[C@H](CC(C)C)NC(=O)[C@@H](NC(=O)[C@H](Cc1ccccc1)NC(=O)[C@H](CO)NC(=O)[C@@H](NC(=O)[C@H](CC(C)C)NC(=O)[C@H](CC(=O)O)NC(=O)[C@H](CC(C)C)NC(=O)[C@@H]1CCCN1)[C@@H](C)O)C(C)C)C(=O)O | MAOA | enzyme activity, inhibitor, fluorescence |  | IC50 | 73 µM
COc1cc2c3c(c1OC)-c1c(OC)ccc(Br)c1CC3N(C)CC2 (stereo not shown) | ADRA1A | cell-free assay, radioligand |  | Ki | 0.016 µM
Cc1cc(SC2=C(O)C[C@@](CCc3ccc(N)cc3)(C(C)C)OC2=O)c(C(C)(C)C)cc1CO | FABP1 | ligand displacement, fluorescence |  | Kd | 1.68 µM
CN1C(=S)N(c2ccccc2)C(=O)/C1=C1/C(=O)N(C)c2ccc(Cl)cc21 | MAL12 | enzyme activity, inhibitor, absorbance |  | IC50 | 157 µM
